According to paper PMC6331719 (The EMBO Journal, 2018):

How the values were obtained:
CFTR (Caco-2 cells) = test: CFTR stability, ubiquitination and plasma membrane level, Caco-2 cells; assay type: cell-based, human; details: Caco-2, pre-incubation with potentiator, 24 h
In short: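 Caco-2 cells homogenised and spun at 2,300 × g for 15 min, then 16,000 × g for 1 h at 4°C. The membrane pellet was solubilised in Tris–HCl pH 7.4/EDTA buffer with 1% Triton X-100 and spun at 60,000 × g for 1 h to give the plasma-membrane fraction. Fraction used for IP or immunoblot against CFTR, ubiquitin, CHIP and related markers. Potentiator VX-770 at 10 μM.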

[1] = test system: CFTR (Caco-2 and T84 cells); test: Iodide efflux by SPQ in intestinal epithelial cells; assay type: cell-based, human; details: 20 min pre-treatment with potentiator, n = 3
Caco‐2 cells [2] = test: Endosomal trafficking markers, Caco-2 cells; assay type: cell-based, human; details: for Protection from P31–43 effects on BECN1, hVps34, UVRAG, Rab5, Rab7: Caco-2, pre-incubation with potentiator
In short: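 Endosomal fractions isolated from treated and untreated Caco-2 cells. Rab5 and Rab7 immunoblotted, with EEA-1 as loading control. Densitometry reported as mean ± SD of triplicate independent experiments. Potentiator VX-770 used at 10 μM.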

[3] = test system: duodenal biopsies from CD patients; test: Duodenal biopsies from CD patients, CD3+CD25+ cells in lamina propria; assay type: cell-based, human; details: Vrx-532 20 μM, 3 h pre-incubation
CFTR (Caco‐2 cells) = test: Ussing chamber, CFTR-dependent Cl- secretion in Caco-2 cells; assay type: cell-based, human; details: for Protection against P31–43-mediated reduction of chloride current: pre-incubation up to 20 min, VX-770 10 μM, Vrx-532 20 μM
In short: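 Caco-2 or T84 monolayers grown on 0.4-μm Transwells to 800–1,200 Ω cm2, then mounted in Ussing chambers. Ringer both sides, 37°C, gassed with 95% O2/5% CO2. Cells pretreated 3 h with peptides (20 μg/ml) or PT gliadin (500 μg/ml), or given bath peptides (100 μM, 3–5 min) after 100 μM amiloride. VX-770 10 μM for 5 min. Forskolin 20 μM; peak CFTRinh172-sensitive Isc.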

celiac PBMC [4] = test: Caco-2 CFTR-KO / celiac PBMC co-culture, cytokine release; assay type: cell-based, human; details: VX-770, P31–43 and P57–68 challenge
wild‐type mouse CFTR = details: ref Cui & McCarty, 2015; Cui et al, 2016; Zeng et al, 2017; cited from earlier work
Caco‐2 cells [5] = test: Epithelial stress / innate immune markers by immunoblot, Caco-2 cells; assay type: cell-based, human
NOD mice = test: Gliadin-challenged NOD mice; assay type: in vivo, mouse; details: gliadin after diabetes onset, VX-770 i.p.
In short: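 Female NOD mice with diabetes (blood glucose > 250 mg/dl, monitored weekly) were used at 12–13 weeks. They were challenged orally with gliadin for 4 consecutive weeks. VX-770 was given intraperitoneally 15 min before each challenge. n = 10 mice per group.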

IL‐15 (Caco‐2 cells) [6] = test: IL-15 in lower compartment of bidimensional culture; assay type: cell-based, human; details: VX-770, P < 0.001 vs. peptide combination
BALB/c mice = test: Intestinal permeability; assay type: in vivo, mouse; details: VX-770 i.p. prior to gliadin, 4 weeks
In short: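 BALB/c mice kept ≥3 generations on a gluten-free diet were gavaged with gliadin (5 mg daily for 1 week, then thrice weekly for 3 weeks) ± intraperitoneal VX-770 15 min before; n = 10 per group. FITC-D4000 (600 mg/kg) was gavaged, and cardiac blood taken 1 h later. Plasma was diluted 1:1 in PBS and read at ex 485/em 528 nm against standards (50–0.312 μg/ml). Values are means ± SD of triplicate pooled samples.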

IL‐15 (Caco‐2 cells) [7] = test: IL-15 production; assay type: cell-based, human; details: Caco-2, VX-770 pre-treatment, P < 0.001
CFTR [8] = test: Proximity ligation assay CFTR / P31–43, Caco-2 cells; assay type: binding, human; details: short pre-incubation
In short: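 Caco-2 cells were pre-incubated up to 20 min with VX-770 (10 μM), then exposed to P31–43. Cells were fixed in 4% PFA for 15 min at room temperature and blocked with 0.1% Triton X-100/0.5% BSA. Primary antibodies were applied overnight at 4°C and Duolink probes (1:5) for 1 h at 37°C. Ligation, rolling-circle amplification, red detection and DAPI counterstain followed.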

[9] = test system: BALB/c mice small intestine; test: Small intestine protein markers; assay type: in vivo, mouse; details: VX-770 i.p. prior to gliadin
NOD‐DQ8 mice = test: Gliadin-challenged NOD-DQ8 mice; assay type: in vivo, mouse; details: gliadin 4 weeks, VX-770 i.p.
In short: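 NOD.[…] AB0null mice expressing HLA-DQ8 (congenic NOD background), 10 per group. Oral gliadin or vehicle for 4 weeks: 5 mg daily for 1 week, then 5 mg thrice weekly for 3 weeks. VX-770 given intraperitoneally 15 min before each gliadin challenge.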

[10] = test system: BALB/c mice small intestine; test: Small intestine cytokine protein levels; assay type: in vivo, mouse; details: VX-770 i.p. prior to gliadin
In short: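 BALB/c mice kept gluten-free for at least three generations, 10 weeks old, at least 10 per group. Oral gliadin or vehicle for 4 weeks (5 mg daily for 1 week, then thrice weekly for 3 weeks). Small-intestine homogenates assayed for IL-10 and TGF-β by ELISA, read in triplicate at 450 nm. Values normalised to Bradford protein.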

TG2 and CFTR = test: Co-immunoprecipitation of TG2 and CFTR, Caco-2 cells; assay type: cell-based, human; details: Caco-2, pre-treatment
TG2 = TG2 activity and TG2-catalysed crosslinking in Caco-2 cells; assay type: cell-based, human; details: Caco-2, Ca2+ pulse, BAP incorporation
Caco‐2CFTR‐KO cells = test: IL-15 production and ERK1/2 phosphorylation, Caco-2 CFTR-KO cells; assay type: cell-based, human
[11] = test system: BALB/c mice small intestine; test: Small intestine transcript levels, BALB/c mice; assay type: in vivo, mouse; details: VX-770 i.p. prior to gliadin
CFTR [12] = test: Co-immunoprecipitation of CFTR with biotinylated peptide, Caco-2 cells; assay type: binding, human; details: short pre-incubation, Caco-2
Caco‐2 cells [13] = test: F-actin confocal staining, Caco-2 cells; assay type: cell-based, human; details: Caco-2, 24 h, VX-770
[14] = test system: CFTR (small intestine, BALB/c mice); test: Ussing chamber, small intestine of BALB/c mice; assay type: in vivo, mouse; details: VX-770 i.p. 15 min prior to gliadin, 4 weeks
In short: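 BALB/c mice on a gluten-free diet for ≥3 generations were given oral gliadin (5 mg daily for 1 week, then thrice weekly for 3 weeks) ± VX-770; n = 10 per group. Small intestine tissue was mounted in Ussing chambers with identical Ringer on both sides, at 37°C, stirred and gassed with 95% O2/5% CO2.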

celiac PBMC [15] = test: Caco-2 / celiac PBMC bidimensional co-culture, cytokine release; assay type: cell-based, human; details: VX-770, P < 0.01

For `Cc1ccc(O)c(-c2cc(-c3ccccc3)n[nH]2)c1` [Vrx‐532], the “Prevention of P31–43 effects on CFTR stability / plasma membrane level” value (CFTR (Caco-2 cells)) was “prevented”, the “Protection of iodide efflux against P31–43” value [1] was “protecting intestinal epithelial cells against P31–43‐mediated CFTR inhibition” and the “Protection from P31–43 effects on BECN1, hVps34, UVRAG, Rab5, Rab7” value (Caco‐2 cells [2]) was “counteracted”. The “Abrogation of gliadin-peptide-induced CD3+CD25+ cell increase” value [3] was “highly effective in abrogating these effects of gliadin peptides” and the “Protection against P31–43-mediated reduction of chloride current” value (CFTR (Caco‐2 cells)) was “prevented”.
In the case of `CC(C)(C)c1cc(C(C)(C)C)c(NC(=O)c2c[nH]c3ccccc3c2=O)cc1O` [VX‐770], the “Prevention of IFN-γ production with Caco-2 CFTR-KO” value (celiac PBMC [4]) is listed as “failed to prevent the production of IFN‐γ by celiac PBMC”, the “Potentiation of wild-type mouse CFTR channel function” value (wild‐type mouse CFTR) is listed as “potentiate the ion channel function of wild‐type mouse CFTR” and the “Prevention of P31–43-induced NF-κB p65 translocation, NLRP3 expression, caspase-1 cleavage” value (Caco‐2 cells [5]; Caco-2, VX-770) is listed as “prevented additional pro‐inflammatory P31–43 effects”. For the same compound, the “Protection from P31–43-induced epithelial stress (PPARγ, phERK1/2, HSP70)” value (Caco‐2 cells [5]; Caco-2, pre-incubation with VX-770) was “protected Caco‐2 cells from signs of P31–43‐induced epithelial stress”, the “Prevention of P31–43 effects on CFTR stability / plasma membrane level” value (CFTR (Caco-2 cells)) was “prevented” and the “Protective effects in NOD mice” value (NOD mice) was “protective effects of VX‐770 were confirmed in NOD mice”. For the same compound, the “Prevention of IL-15 accumulation” value (IL‐15 (Caco‐2 cells) [6]) was “prevented by VX‐770”, the “Intestinal permeability” value (BALB/c mice) was “prevented the gliadin‐induced increase in intestinal permeability” and the “P31–43-induced IL-15 production” value (IL‐15 (Caco‐2 cells) [7]) was “prevented the P31–43‐induced production of IL‐15”. The “Effect of VX-770 on P31–43 interaction with CFTR (proximity ligation assay)” value (CFTR [8]) was “abolished the interaction of P31–43 with CFTR”, the “NKG2D upregulation on intraepithelial lymphocytes” value [9] was “counteracted” and the “NLRP3 expression” value [9] was “counteracted gliadin‐induced NLRP3 expression”. For the same compound, the “TG2 protein levels” value [9] was “opposed the ability of gliadin to increase TG2 protein levels”, the “NHERF-1 depletion” value ([9]; 4 weeks) was “abrogated the depletion of NHERF‐1” and the “Protective effects in NOD-DQ8 mice” value (NOD‐DQ8 mice) was “in NOD‐DQ8 mice as well”. For the same compound, the “Protection of iodide efflux against P31–43” value [1] was “protecting intestinal epithelial cells against P31–43‐mediated CFTR inhibition”, the “IL-10 and TGF-β production” value [10] was “improved IL‐10 and TGF‐β production” and the “IL-21 expression” value [10] was “inhibited the gliadin‐induced expression of IL‐21”. For the same compound, the “IL-15, IL-17A and IFN-γ mRNA and protein” value ([10]; P < 0.001) was “prevented the gliadin‐induced upregulation of IL‐15, IL‐17A, and IFN‐γ mRNA”, the “Prevention of P31–43-induced TG2–CFTR interaction” value (TG2 and CFTR) was “abolished the P31–43‐induced interaction of TG2 and CFTR” and the “Effect on TG2-mediated transamidation reactions itself” value (TG2) was “no impact on TG2‐mediated transamidation reactions”. The “IL-15 expression and ERK1/2 phosphorylation in CFTR-KO cells” value (Caco‐2CFTR‐KO cells) was “failed to modulate both IL‐15 expression and ERK1/2 phosphorylation in Caco‐2CFTR‐KO cells”, the “P31–43-mediated increase in CD71 cell surface expression” value (Caco‐2 cells [2]; Caco-2) was “blocked the P31–43‐mediated increase in the cell surface expression of transferrin receptor” and the “Protection from P31–43 effects on BECN1, hVps34, UVRAG, Rab5, Rab7” value (Caco‐2 cells [2]) was “counteracted”. The “P31–43-induced CD71–SIgA interaction” value (Caco‐2 cells [2]; Caco-2 pre-incubated with SIgA 1 h at 4°C) was “abrogated the ability of P31–43 to increase the interaction of CD71 with SIgA”, the “Rorc and Tbet” value [11] was “downregulated upon VX‐770 treatment” and the “Effect of VX-770 on P31–43 interaction with CFTR (co-immunoprecipitation)” value (CFTR [12]) was “abolished the interaction of P31–43 with CFTR”. The “Formation of F-actin stress fibers induced by P31–43” value (Caco‐2 cells [13]) was “negated the capacity of P31–43 to induce the formation of F‐actin stress fibers”, the “CFTR function and protein expression, gliadin-sensitive mice” value [14] was “prevented the gliadin‐induced decrease in CFTR function (Fig 5A) and protein expression” and the “IL-10 levels” value (celiac PBMC [15]) was “increased IL‐10 levels”. For the same compound, the “Prevention of IFN-γ production” value (celiac PBMC [15]) was “prevented the production of IFN‐γ by PT gliadin or peptide combination”, the “Effect of VX-770 on chloride current when added after P31–43” value (CFTR (Caco‐2 cells); P31–43 100 μM then VX-770 10 μM then Fsk) was “poorly active” and the “Protection against P31–43-mediated reduction of chloride current” value (CFTR (Caco‐2 cells)) was “prevented”.
